# In ChEMBL document CHEMBL2321800, “Design and synthesis of new bifunctional sigma-1 selective ligands with antioxidant activity” (J Med Chem, 2013):
# Calls of active or inactive are those of the source.
# Key:
# Rattus norvegicus [1] = organism: Rattus norvegicus; experiment: Antioxidant activity in rat liver mitochondria assessed as inhibition of Ca2+/phosphate induced mitochondrial swelling at 50 uM by spectrophotometry; format: functional
# Procedure, shortened: (§1)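 Mitochondria from rat liver (50 µM Ca2+) or cerebral cortex (Ficoll-purified; 100 µM Ca2+) at 1 mg protein/ml, 20 °C, in 200 mM sucrose, 10 mM HEPES pH 7.4, 5 mM succinate, 1 mM phosphate, 1.25 µM rotenone. Swelling followed as fall in apparent absorbance at 540 nm. Five runs.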
# Rattus norvegicus [2] = organism: Rattus norvegicus; experiment: Antioxidant activity in rat brain mitochondria assessed as inhibition of Ca2+/phosphate induced mitochondrial swelling by spectrophotometry; format: functional
# [3] = molecular target: Sigma non-opioid intracellular receptor 1 (Cavia porcellus, UniProt Q60492); experiment: Displacement of [3H]-(+)-pentazocine from sigma1 receptor in guinea pig brain membrane after 150 mins by liquid scintillation counting analysis; format: cell membranes
# Chain of Sigma non-opioid intracellular receptor 1 (Q60492 whole entry): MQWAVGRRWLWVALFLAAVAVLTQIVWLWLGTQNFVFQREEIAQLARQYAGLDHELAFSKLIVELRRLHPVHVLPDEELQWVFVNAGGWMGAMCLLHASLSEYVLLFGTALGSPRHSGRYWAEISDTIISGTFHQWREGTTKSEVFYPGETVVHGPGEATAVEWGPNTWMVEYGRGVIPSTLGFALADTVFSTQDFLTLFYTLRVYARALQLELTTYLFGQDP
# [4] = Displacement of [3H]DTG from sigma2 receptor in guinea pig brain membrane after 120 mins by liquid scintillation counting analysis; format: cell membranes, Cavia porcellus
# Procedure, shortened: (§2)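 Guinea pig brain membranes with 3 nM [3H]DTG (Kd 11 nM) plus 400 nM (+)-SKF10,047 to mask sigma1 sites. Nonspecific binding with 5 µM DTG. 50 mM Tris-HCl pH 8.0, 120 min at room temperature. Filtration, scintillation counting, Ki computed; three determinations. Ratio taken from sigma2 and sigma1 Ki values.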
# Cavia porcellus = organism: Cavia porcellus; experiment: Selectivity ratio of Ki for guinea pig sigma2 receptor to Ki for guinea pig sigma1 receptor; procedure, shortened: as §2
# Rattus norvegicus [5] = experiment: Antinociceptive activity in Sprague-Dawley rat assessed as basal tail flick latency at 1 mg/kg, sc by radiant heat tail flick test; format: functional, organism-based; parameters: dose 1 mg/kg
# Procedure, shortened: (§3)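 Male Sprague-Dawley rats (180-200 g), habituated the day before; radiant heat (infrared) aimed at lower third of tail, 25±1 °C. Basal latency 3-4 s, mean of three readings at 5 min intervals; 10 s cut-off. Drugs sc; tail-flick latency read 30, 45, 60, 75 and 90 min after injection. n=8-10, mean ± SD, two-way ANOVA with Duncan post-hoc.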
# Rattus norvegicus [6] = organism: Rattus norvegicus; experiment: Antioxidant activity in rat brain mitochondria assessed as inhibition of Ca2+/phosphate induced mitochondrial permeability transition at 25 to 50 uM by spectrophotometry; format: functional; procedure, shortened: as §1
# Rattus norvegicus [7] = experiment: Reduction of (-)-U50488H-induced basal tail flick latency in Sprague-Dawley rat at 1 mg/kg, sc after 30 to 90 mins by radiant heat tail flick test; format: functional, organism-based; parameters: dose 1 mg/kg; procedure, shortened: as §3
# Rattus norvegicus [8] = organism: Rattus norvegicus; experiment: Antioxidant activity in rat liver mitochondria assessed as inhibition of Ca2+/phosphate induced mitochondrial swelling at 25 uM by spectrophotometry; format: functional; procedure, shortened: as §1
# Rattus norvegicus [9] = organism: Rattus norvegicus; experiment: Antioxidant activity in rat brain mitochondria assessed as restoration of Ca2+/phosphate induced sulfhydryl group oxidation at 50 uM after 15 mins by mitochondrial thiol oxidation assay; format: functional
# Procedure, shortened: (§4)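 After 15 min under swelling conditions (1 mg/ml; Ca2+ 50 µM liver, 100 µM brain; succinate/rotenone, 1 mM phosphate, 20 °C), mitochondria were pelleted and solubilized in pH 8.3 EDTA/Tris/1% SDS with DTNB. Thiols read at 412 nm and given as percent reduced SH groups. Five independent experiments; ANOVA and Student's t-test.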
# Rattus norvegicus [10] = organism: Rattus norvegicus; experiment: Antioxidant activity in rat liver mitochondria assessed as restoration of Ca2+/phosphate induced sulfhydryl group oxidation at 25 to 50 uM after 15 mins by mitochondrial thiol oxidation assay; format: functional; procedure, shortened: as §4
# Rattus norvegicus [11] = organism: Rattus norvegicus; experiment: Antioxidant activity in rat liver mitochondria assessed as restoration of Ca2+/phosphate induced sulfhydryl group oxidation at 3 mM after 15 mins by mitochondrial thiol oxidation assay; format: functional; procedure, shortened: as §4
# Rattus norvegicus [12] = organism: Rattus norvegicus; experiment: Antioxidant activity in rat brain mitochondria assessed as restoration of Ca2+/phosphate induced sulfhydryl group oxidation at 3 mM after 15 mins by mitochondrial thiol oxidation assay; format: functional; procedure, shortened: as §4
Ki [3] [nM],Ki [4] [nM],Ratio Ki (Cavia porcellus),Structure (SMILES),also measured
,,,Nc1ncnc2c1ncn2[C@@H]1O[C@H](COP(=O)(O)OP(=O)(O)O)[C@@H](O)[C@H]1O,inhibition (Rattus norvegicus [1]): Active; inhibition (Rattus norvegicus [2]): Active
8.4,209,24.8,O=C(CCCCC1CCSS1)N1CCN(CCc2ccccc2)CC1 (stereo not given),
13.5,160,11.8,O=C(CCCCC1CCSS1)OC1CCN(CCc2ccccc2)CC1 (stereo not given),
10,91.6,9.16,O=C(CCCCC1CCSS1)N1CCN(CCCc2ccccc2)CC1 (stereo not given),
115,21000,183,CN1CCN(C(=O)CCCCC2CCSS2)CC1 (stereo not given),
25.7,101,3.9,O=C(CCCCC1CCSS1)OC1CCN(CCCc2ccccc2)CC1 (stereo not given),
1.8,637,354,O=C(CCCCC1CCSS1)N1CCN(Cc2ccccc2)CC1 (stereo not given),
1.14,14,12.3,O=C(CCCCC1CCSS1)OC1CCN(CC2CCCCC2)CC1 (stereo not given),
0.4,11.2,28,O=C(CCCCC1CCSS1)N1CCN(C2CCCCC2)CC1 (stereo not given),
5.56,2300,414,O=C(CCCCC1CCSS1)OC1CCN(Cc2ccccc2)CC1 (stereo not given),inhibition (Rattus norvegicus [1]): Active; Activity (Rattus norvegicus [5]): inactive; inhibition (Rattus norvegicus [6]): Active; Activity (Rattus norvegicus [7]): Active; inhibition (Rattus norvegicus [8]): Active; Activity (Rattus norvegicus [9]): Active; Activity (Rattus norvegicus [10]): Active
,,,OC[C@@H](O)[C@@H](S)CS,Activity (Rattus norvegicus [11]): Active; inhibition (Rattus norvegicus [1]): Active; Activity (Rattus norvegicus [12]): Active; inhibition (Rattus norvegicus [2]): inactive
